Among the data in ChEMBL document CHEMBL4052597, “Symmetrically Substituted Xanthone Amphiphiles Combat Gram-Positive Bacterial Resistance with Enhanced Membrane Selectivity” (J Med Chem, 2017) are MIC and Ratio values, retold here.

Common to all, as to format: functional
Test [1] has as its system Staphylococcus aureus. The test is described as follows: Antibacterial activity against Staphylococcus aureus DM 4001R after 24 hrs by two fold dilution assay. The procedure, abridged:
(§1)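 CLSI broth macrodilution in cation-adjusted Mueller-Hinton broth. Compounds were dissolved in DMF and diluted in PBS to a 1000 µg/mL stock, then serially 2-fold diluted in CA-MHB. The inoculum came from colonies on 18-20 h TSA plates (direct colony suspension), adjusted to ~5×10^5 CFU/mL. Incubation was 24 h at 35 °C. MIC is the lowest concentration with no visible growth versus control. Biological replicates.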

The test system of test [2] is Staphylococcus aureus. As to the kind of experiment: Antibacterial activity against methicillin-resistant Staphylococcus aureus DM 21455 after 24 hrs by two fold dilution assay. As to conditions: DM 21455, 24 h. The procedure, abridged: as §1
In another test the test system is Bacillus cereus. The test is described as follows: Antibacterial activity against Bacillus cereus ATCC 11778 after 24 hrs by two fold dilution assay. Particulars: ATCC 11778, 24 h. The procedure, abridged: (§2)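 Broth macro-dilution per CLSI in cation-adjusted Mueller-Hinton broth; compounds dissolved in DMF, diluted in PBS to 1000 µg/mL stock, then serial 2-fold dilutions in CA-MHB in tubes. Inoculum from 18-20 h TSA colonies (direct colony suspension), adjusted to about 5× 10^5 CFU/mL. MIC read after 24 h at 35 °C as lowest concentration with no visible growth; biological replicates.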

In test [3] the test system is Staphylococcus aureus. The test is described as follows: Antibacterial activity against methicillin-resistant Staphylococcus aureus DM 9808R after 24 hrs by two fold dilution assay. The procedure, abridged:
as §1

For test [4], the system named is Staphylococcus aureus. As to the kind of experiment: Ratio of MIC for Staphylococcus aureus ATCC 29213 after and before 15 serial passages.
The test system of test [5] is Enterococcus faecium. As to the kind of experiment: Antibacterial activity against vancomycin A-resistant Enterococcus faecium VRE 1007 after 24 hrs by two fold dilution assay. As to conditions: VRE 1007, 24 h. In short, it runs like this: as §1
Test [6] deals with Staphylococcus aureus. The test is described as follows: Antibacterial activity against methicillin-resistant Staphylococcus aureus DB6506 after 24 hrs by two fold dilution assay. Particulars: DB6506, 24 h. In short, it runs like this:
as §1

For test [7], the system named is Staphylococcus aureus. As to the kind of experiment: Antibacterial activity against methicillin-resistant Staphylococcus aureus ATCC 43300 after 24 hrs by two fold dilution assay. Particulars: ATCC 43300, 24 h. The procedure, abridged:
as §1

Test [8] relates to Enterococcus faecium. As to the kind of experiment: Antibacterial activity against vancomycin A-resistant Enterococcus faecium VRE 1008 after 24 hrs by two fold dilution assay. As to conditions: VRE 1008, 24 h. The procedure, abridged: as §1
A further test has as its system Enterococcus hirae. The test is described as follows: Antibacterial activity against Enterococcus hirae ATCC 9790 after 24 hrs by two fold dilution assay. As to conditions: ATCC 9790, 24 h. In short, it runs like this: as §2
Test [9] has as its system Staphylococcus aureus. As to the kind of experiment: Antibacterial activity against methicillin-resistant Staphylococcus aureus DB68004 after 24 hrs by two fold dilution assay. As to conditions: DB68004, 24 h. In short, it runs like this:
as §1

The subject of test [10] is Staphylococcus aureus. As to the kind of experiment: Antibacterial activity against methicillin-sensitive Staphylococcus aureus ATCC 29737 after 24 hrs by two fold dilution assay. Particulars: ATCC 29737, 24 h. In short, it runs like this: as §1
Another test has as its system Enterococcus faecalis. The test is described as follows: Antibacterial activity against Enterococcus faecalis ATCC 29212 after 24 hrs by two fold dilution assay. As to conditions: ATCC 29212, 24 h. The procedure, abridged:
as §2

The subject of test [11] is Staphylococcus aureus. The test is described as follows: Antibacterial activity against methicillin-resistant Staphylococcus aureus ATCC 700699 after 24 hrs by two fold dilution assay. Particulars: Mu50, 24 h. The procedure, abridged: as §1
The subject of test [12] is Staphylococcus aureus. The test is described as follows: Antibacterial activity against methicillin-resistant Staphylococcus aureus DB57964 after 24 hrs by two fold dilution assay. As to conditions: DB57964, 24 h. The procedure, abridged: as §1
Test [13] relates to Staphylococcus aureus. The test is described as follows: Antibacterial activity against methicillin-sensitive Staphylococcus aureus DM4400R after 24 hrs by two fold dilution assay. In short, it runs like this: as §1
Test [14] deals with Enterococcus faecium. The test is described as follows: Antibacterial activity against vancomycin A-resistant Enterococcus faecium VRE 1006 after 24 hrs by two fold dilution assay. As to conditions: VRE 1006, 24 h. The procedure, abridged:
as §1

The subject of test [15] is Staphylococcus aureus. The test is described as follows: Antibacterial activity against methicillin-sensitive Staphylococcus aureus DM4583R after 24 hrs by two fold dilution assay. The procedure, abridged:
as §1

Test [16] relates to Staphylococcus aureus. As to the kind of experiment: Antibacterial activity against methicillin-sensitive Staphylococcus aureus ATCC 6538 after 24 hrs by two fold dilution assay. Particulars: ATCC 6538, 24 h. The procedure, abridged: as §1
Test [17] concerns Staphylococcus aureus. The test is described as follows: Antibacterial activity against methicillin-resistant Staphylococcus aureus ATCC BAA-38 after 24 hrs by two fold dilution assay. As to conditions: ATCC BAA-38, 24 h. In short, it runs like this: as §1
For test [18], the system named is Staphylococcus aureus. The test is described as follows: Antibacterial activity against methicillin-sensitive Staphylococcus aureus ATCC 29213 after 24 hrs by two fold dilution assay. As to conditions: ATCC 29213, 24 h. In short, it runs like this: as §1
The test system of test [19] is Staphylococcus aureus. As to the kind of experiment: Antibacterial activity against methicillin-sensitive Staphylococcus aureus DM4299 after 24 hrs by two fold dilution assay. As to conditions: DM4299, 24 h. The procedure, abridged: as §1

≈ marks a conversion by molar mass, not a printed value. Some results are limits rather than exact numbers.

Usually MIC stands for the least concentration at which growth counts as inhibited. Low values mean inhibition by little substance, high ones a need for much substance. Take `CC(C)=CCOc1cc(OCC(=O)NCCCN(C)C)c2c(=O)c3c(OCC(=O)NCCCN(C)C)cc(OCC=C(C)C)cc3oc2c1`: the MIC against Staphylococcus aureus [1] is 6.25 µg/mL (≈ 9.18 µM); against Staphylococcus aureus [2] it was 6.25 µg/mL (≈ 9.18 µM); in the test with Bacillus cereus, 12.5 µg/mL (≈ 18.4 µM); in the test on Staphylococcus aureus [3], 12.5 µg/mL (≈ 18.4 µM).

As for `COC(=O)[C@H](CCCNC(=N)N)NC(=O)[C@H](CCCNC(=N)N)NC(=O)COc1cc(OC/C=C(\C)CCC=C(C)C)cc2oc3cc(OC/C=C(\C)CCC=C(C)C)cc(OCC(=O)N[C@@H](CCCNC(=N)N)C(=O)N[C@@H](CCCNC(=N)N)C(=O)OC)c3c(=O)c12`, the MIC in the test with Staphylococcus aureus [1], in the test on Staphylococcus aureus [2], against Bacillus cereus and against Staphylococcus aureus [3] was 25 µg/mL (≈ 19.2 µM) throughout.

With `CCn1cc(C(=O)O)c(=O)c2cc(F)c(N3CCNCC3)cc21` [NORFLOXACIN], the Ratio in the test with Staphylococcus aureus [4] came out at 128.

In the case of `CCN(CC)CCCNC(=O)COc1cc(OCC=C(C)C)cc2oc3cc(OCC=C(C)C)cc(OCC(=O)NCCCN(CC)CC)c3c(=O)c12`, the MIC in the test with Staphylococcus aureus [1] was 6.25 µg/mL (≈ 8.48 µM); against Staphylococcus aureus [2], 6.25 µg/mL (≈ 8.48 µM); against Bacillus cereus, 25 µg/mL (≈ 33.9 µM); against Staphylococcus aureus [3], 12.5 µg/mL (≈ 17 µM).

As to `CN[C@H](CC(C)C)C(=O)N[C@H]1C(=O)N[C@@H](CC(N)=O)C(=O)N[C@H]2C(=O)N[C@H]3C(=O)N[C@H](C(=O)N[C@H](C(=O)O)c4cc(O)cc(O)c4-c4cc3ccc4O)[C@H](O)c3ccc(c(Cl)c3)Oc3cc2cc(c3O[C@@H]2O[C@H](CO)[C@@H](O)[C@H](O)[C@H]2O[C@H]2C[C@](C)(N)[C@H](O)[C@H](C)O2)Oc2ccc(cc2Cl)[C@H]1O` [VANCOMYCIN], the MIC against Enterococcus faecium [5] is over 50 µg/mL; against Staphylococcus aureus [1], 1.56 µg/mL (≈ 1.08 µM); against Staphylococcus aureus [6], 0.78 µg/mL (≈ 0.538 µM); against Staphylococcus aureus [7], 0.78 µg/mL (≈ 0.538 µM); against Enterococcus faecium [8], over 50 µg/mL; in the test on Enterococcus hirae, 0.78 µg/mL (≈ 0.538 µM). Moreover, the MIC stood at 1.56 µg/mL (≈ 1.08 µM) against Staphylococcus aureus [9]; 1.56 µg/mL (≈ 1.08 µM) against Staphylococcus aureus [2]; 0.78 µg/mL (≈ 0.538 µM) against Staphylococcus aureus [10]; 1.56 µg/mL (≈ 1.08 µM) in the test on Bacillus cereus; 1.56 µg/mL (≈ 1.08 µM) in the test on Enterococcus faecalis; 1.56 µg/mL (≈ 1.08 µM) against Staphylococcus aureus [11]. In addition, the MIC in the test on Staphylococcus aureus [3] was 3.13 µg/mL (≈ 2.16 µM); in the test on Staphylococcus aureus [12] it was 0.78 µg/mL (≈ 0.538 µM); in the test on Staphylococcus aureus [13], 0.78 µg/mL (≈ 0.538 µM); against Enterococcus faecium [14], over 50 µg/mL; against Staphylococcus aureus [15] it was 1.56 µg/mL (≈ 1.08 µM); in the test with Staphylococcus aureus [16] it was 0.78 µg/mL (≈ 0.538 µM). Besides, the MIC in the test with Staphylococcus aureus [17], against Staphylococcus aureus [18] and with Staphylococcus aureus [19] was 1.56 µg/mL (≈ 1.08 µM) throughout.

For the molecule `COC(=O)[C@H](CCCNC(=N)N)NC(=O)COc1cc(OCC(=O)N[C@@H](CCCNC(=N)N)C(=O)OC)c2c(=O)c3c(OCC(=O)N[C@@H](CCCNC(=N)N)C(=O)OC)cc(OCC=C(C)C)cc3oc2c1`, the MIC against Staphylococcus aureus [1], against Staphylococcus aureus [2], with Bacillus cereus and in the test with Staphylococcus aureus [3] was 50 µg/mL (≈ 49.4 µM) each time.

Turning to `COc1c(N2CCNC(C)C2)c(F)cc2c(=O)c(C(=O)O)cn(C3CC3)c12` (centres undefined) [GATIFLOXACIN], in the test on Staphylococcus aureus [4], the Ratio is reported as 64.
